# Source: ChEMBL document CHEMBL4513216, “Probing the Open Global Health Chemical Diversity Library for Multistage-Active Starting Points for Next-Generation Antimalarials” (ACS Infect Dis, 2020)
# Experiment: Toxicity liver stage against HepG2, at 10uM
# Format: cell-based
# Set-up: test concentration 10 uM, cell line HepG2-A16-CD81EGFP
# Settings: human, HepG2-A16-CD81EGFP cells; read-out: INHIBITION
# Procedure, shortened: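 Uninfected HepG2-A16-CD81EGFP cells, 3 × 10^3 per well, 1536-well, plated on prespotted compound at 10 μM final, parasite-free screening media added to match infected plates; puromycin 10 μM positive, DMSO 0.5% negative; run in parallel with 48 h PbLuc assay at 37 °C, 5% CO2; viability by CellTiter-Glo luminescence, normalized to controls.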
row,Structure (SMILES),cytotoxicity at 10 µM [%]
1,O=C(O)c1ccc(Cc2cccc(F)c2)nc1,3.11
2,CCOC(=O)c1nnc2ccccc2c1N1CCOC(C)(C)C1,13.8
3,O=C(c1ccc(CNC2CCSC2)cc1)N1CCCC1 (centres undefined),-4.05
4,COc1ccc(F)c(NCc2cnn(C3CCS(=O)(=O)C3)c2)c1 (centres undefined),2.65
5,COC[C@@H]1CCC[C@@]12CN(Cc1ccco1)CCO2,2.03
6,O=C(CCNc1ncccn1)Nc1cc(C(F)(F)F)c[nH]c1=O,-6.45
7,CCN1CCc2c(CNC(=O)c3nccn3C)cncc2C1,-109
8,CN1CCCCC1c1ccc(-n2ccnc2)nc1 (centres undefined),5.01
9,CN(Cc1ccc(C(=O)NCC2COCCO2)c(=O)[nH]1)CC(C)(C)C (centres undefined),3.21
10,CN1CCOC(C(=O)Nc2ccc3[nH]nnc3c2)C1 (centres undefined),6.77
11,Cc1nn(C)c2ncc(S(=O)(=O)N3CCCC(C)CC3)cc12 (centres undefined),2.6
12,Cc1cccc2c1nc1n2[C@@H](CNC(=O)c2ccncc2)COC1,3.04
13,CN(CCn1ccc2ccccc21)C(=O)CS(C)(=O)=O,-8.14
14,Cn1ccnc1C1(O)CCN(C(=O)Cc2ccccc2)CC1,5.09
15,O=C1COC2(CCN(c3ncccn3)CC2)CN1,12.9
16,Cn1ccnc1SCCNc1nccc(C(F)(F)F)n1,-51
17,Cc1noc(C(C)N2CCN(CCOCC(F)(F)F)CC2)n1 (centres undefined),-1.4
18,Cc1sc(C(=O)O)cc1S(=O)(=O)Nc1c(F)cccc1-n1cccn1,-1.37
19,CC(C)C1CN(C(=O)c2cc(F)cc3[nH]cnc23)CCS1 (centres undefined),1.97
20,O=c1c(NCCNCCO)c(N2CCN(c3ccc(F)cc3)CC2)c1=O,-5.46
21,CCCc1ccc(S(=O)(=O)NC(=O)CCC2CCCO2)cc1 (centres undefined),-25.7

row,Structure (SMILES),cytotoxicity at 10 µM [%]
1,O=C(Nc1nc(-c2ccccc2)ns1)N1CCC(CO)CC1,9.11
2,CNc1ncccc1C(=O)N1CCN(Cc2ccc(C)cc2)C(=O)C1C (centres undefined),5.67
3,CN(C)c1ncccc1CNS(=O)(=O)c1cc(F)cc(F)c1,-14
4,CC(C)N1CCN(S(=O)(=O)c2ncn(C)c2Cl)CC1,13.9
5,Cc1cc(NCc2cccnc2)n2nc(C)cc2n1,-0.719
6,CNc1ncc(C(=O)N2CCOC(C(=O)Nc3ccccc3)C2)cn1 (centres undefined),-4.35
7,O=C(CCc1ccsc1)N1CCCCC1Cn1cccn1 (centres undefined),-5.78
8,Cc1ccc(C(=O)NCCC2CN(c3cnn(C)c(=O)c3)CCO2)s1 (centres undefined),-1.38
9,O=C(CC1CCc2ccccc21)NCCSc1cnn[nH]1 (centres undefined),0.878
10,CN(C)c1cc(C(=O)N2CCCCCC2)ccn1,-8.83
11,Cc1ccc(Cl)cc1NS(=O)(=O)c1cc(C(N)=O)n(C)c1,3.8
12,Fc1cnccc1CN1CCCC2(CCN(c3ncccn3)CC2)C1,-112
13,CCOCC1CN(Cc2ccoc2)Cc2cn(CC3CC3)nc21 (centres undefined),12.1
14,O=C(Cn1nc2ccccc2n1)N1CCCn2cncc2C1,1.87
15,CN1CCNC(=O)C12CCN(C(=O)c1ccc3[nH]c(=O)[nH]c3c1)CC2,0.5
16,CCc1c(C)sc2c1c(N)nc(=O)n2CCCN(C)C,2.06
17,CCCN1CCN(C(=O)c2ccc(Cn3cc(Br)cn3)cc2)CC1,-6.11
18,CC(C)c1cc(C(=O)N2CCOC3(CCCC3)C2)no1,-6.2
19,Fc1ccc(CN2CCOCC3(CCN(Cc4nccs4)C3)C2)cc1 (centres undefined),4.23
20,COCCNS(=O)(=O)c1c(C)sc2ccccc12,1.11
21,CC1C(=O)Nc2cccnc2N1S(=O)(=O)c1ccc(C#N)c(Cl)c1 (centres undefined),-6.75

row,Structure (SMILES),cytotoxicity at 10 µM [%]
1,COc1ncc(C)cc1NC(=O)COCC(F)(F)F,-5.42
2,CC(C)c1n[nH]c(C2CN(CCCS(C)(=O)=O)CCO2)n1 (centres undefined),-11.9
3,CCc1ccc(S(=O)(=O)Nc2cc(C(=O)O)c(F)cc2F)s1,-7.44
4,Cc1noc(C)c1CN(Cc1cccnc1)C1CN2CCC1CC2 (centres undefined),1.91
5,COc1ccc(C(=O)N2CCCC(n3cc(C)cn3)C2)c(F)c1 (centres undefined),-10.2
6,Cc1nnsc1C(=O)NCc1nn(C2CCCC2)c2c1CCCC2,-0.543
7,Cc1cnn(CC2CCCCN2CCCS(C)(=O)=O)c1 (centres undefined),-10.1
8,Cc1ccc(CN2CCOC3(COCCN(Cc4ccncc4)C3)C2)o1 (centres undefined),-109
9,Cc1n[nH]c(C2CN(CCCOc3cccc(Cl)c3)CCO2)n1 (centres undefined),-5.57
10,Cc1cnc(CN2CCC(N(C)Cc3noc(C4CC4)n3)C2)o1 (centres undefined),-12.6
11,COC(=O)CC1CN(Cc2c(Cl)ccc3cccnc23)CCO1 (centres undefined),8.36
12,Cc1ccc(C(=O)N2CCC(n3cc(CO)nn3)CC2)cn1,-1.72
13,COCC(=O)N1CCN(C(=O)c2scnc2C)CC1,-9.75
14,COC(=O)NCCC(=O)NC(C)Cc1cccc(Br)c1 (centres undefined),-15.8
15,CCn1cc(NC(=O)NCCN2CCc3ccccc3C2)cn1,-2.87
16,CCCN1CCC(NC(=O)Nc2ccc(OC)c(OC)c2)CC1,-13.4
17,Cc1ccnc(C2CN(c3ccnc(C)n3)C2)n1,-2.4
18,Cc1ccc(SCCCNC(=O)c2cn(C3CCC(N)CC3)nn2)cc1 (centres undefined),-8.33
19,Cc1occc1C(=O)N1CCO[C@H]2[C@H](OCc3cccnc3)CC[C@@H]21,4.84
20,CCS(=O)(=O)c1ncc(CN2CCSCC2)n1CCc1ccccc1,-1.95
21,CC(C)CCN1CCN(C(=O)c2c[nH]nn2)CC1,1.64

row,Structure (SMILES),cytotoxicity at 10 µM [%]
1,CC(C)Cc1ncc(CNc2cnccc2CO)s1,-6.53
2,O=C(N1CCCC1)N1C[C@@H]2CCNC[C@@H]21,0.375
3,CC(C)[C@@H](C)NC(=O)N1CCn2nc(C(=O)NCCN(C)C)cc2C1,2.62
4,O=C(NCCn1ccnc1)N1CCCN(Cc2cccs2)CC1,-29.7
5,O=C(c1csc(-c2ccco2)n1)N(CC1CCOC1)C1CC1 (centres undefined),-2.72
6,O=C(Cn1ccnc1)N(CCO)CCSc1ccc(Cl)cc1,4.38
7,CC(C)(C)S(=O)(=O)CCNC1CSCCc2ccccc21 (centres undefined),-2.35
8,CN(Cc1cccc(O)c1)Cc1cnn(C)c1,-0.198
9,c1coc(-c2noc(CN3CCCC(Cn4cncn4)C3)n2)c1 (centres undefined),-7.23
10,Cc1ccc(OCCN2CCC(c3ccnn3CCO)CC2)cc1,-3.29
11,O=C(c1cc[nH]n1)N1CCOCC2(C1)CN(c1ccccc1)C(=O)CO2 (centres undefined),-4.96
12,CCNC(=O)c1ccoc1CN1c2ccccc2CC1C (centres undefined),-10.2
13,Cc1cc(C)n(CC2CCCN2CC(=O)N(C)Cc2ccco2)n1 (centres undefined),-12.2
14,Cc1cccc(N2CCN(C(=O)NC(C)c3nncn3C)CC2)c1C (centres undefined),-4.41
15,O=C(c1ccncc1F)N1CCCC1c1nc(-c2ccccc2)n[nH]1 (centres undefined),1.34
16,Cc1cnn(CC2CCCCN2CC(=O)N(C)Cc2ccc(C)o2)c1 (centres undefined),10.6
17,Cc1ccc(N2CCN(C(=O)[C@@H]3CCC(=O)N3)CC2=O)cc1,-4.18
18,COc1ccc(-n2cnnc2SCC(=O)N(C)C(C)C)cn1,16.7
19,Cc1noc(C)c1CN1CC[C@H]2OCC[C@@H](C(=O)N3CCCO3)[C@@H]2C1,-8.25
20,CCCNC(=O)CNc1ccc2c(c1)N(C(=O)OC(C)(C)C)CCC2,13
21,CC(C)Oc1cccc(C(=O)C2CCCN(C(=O)c3cncs3)C2)c1 (centres undefined),3.19
